Calls of active or inactive are those of the source. The rule behind the calls is not given here.
Tests used:
[1] = Selectivity ratio of Kd for recombinant human N-terminal TEV cleavage site-fused-His6-tagged MTAP expressed in Escherichia coli BL21-CodonPlus(DE3)-RIPL competent cells to Kd for recombinant Helicobacter pylori MTAN expressed in Escherichia coli BL21(DE3)
In short: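 Ratio of the human MTAP dissociation constant to the HpMTAN dissociation constant. Each constant came from xanthine oxidase-coupled 305 nm rates taken at 40 min after slow-onset equilibrium and fitted to the Morrison equation. The MTAP assay used 800 μM MTA and 3 nM enzyme in 100 mM K2PO4; the HpMTAN assay used 1 mM MTA and 0.6 nM enzyme in 100 mM HEPES pH 7.2 with 100 mM NaCl.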

[2] = target: T1, S-methyl-5'-thioadenosine phosphorylase (Homo sapiens, UniProt Q13126); experiment: Binding affinity to recombinant human N-terminal TEV cleavage site-fused-His6-tagged MTAP expressed in Escherichia coli BL21-CodonPlus(DE3)-RIPL competent cells assessed as reduction in MTA hydrolysis measured after 40 mins in presence of xanthine oxidase
T1 sequence (Q13126 whole entry): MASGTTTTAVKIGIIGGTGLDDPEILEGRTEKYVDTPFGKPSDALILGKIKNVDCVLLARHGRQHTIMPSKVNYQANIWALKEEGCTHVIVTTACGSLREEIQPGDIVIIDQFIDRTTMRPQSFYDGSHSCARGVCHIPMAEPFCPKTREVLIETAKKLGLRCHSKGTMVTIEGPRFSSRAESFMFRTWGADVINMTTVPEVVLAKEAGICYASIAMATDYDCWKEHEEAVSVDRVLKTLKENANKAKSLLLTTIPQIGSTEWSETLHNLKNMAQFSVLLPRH
In short: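 MTAP (His6-tagged, TEV site, 14 extra N-terminal residues) was Ni-NTA purified and charcoal-dialysed to remove adenine. Each 1 mL cuvette held 100 mM K2PO4, 1 mM DTT, 800 μM MTA, 3 nM MTAP, 1 unit xanthine oxidase and varying inhibitor. Xanthine oxidase coupling gave 2,8-dihydroxyadenine, read at 305 nm (ε 15.5 mM⁻¹ cm⁻¹). Rates were taken at 40 min after slow-onset equilibrium. Ki* came from a Morrison quadratic fit.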

[3] = Binding affinity to recombinant Helicobacter pylori MTAN expressed in Escherichia coli BL21(DE3) assessed as reduction in MTA hydrolysis measured after 40 mins in presence of xanthine oxidase
In short: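 His-tagged HpMTAN was purified by Ni-NTA and freed of bound adenine by charcoal dialysis. Adenine was oxidized to 2,8-dihydroxyadenine and followed at 305 nm. Rates were read at 40 min, after slow-onset equilibrium, and fitted to the Morrison quadratic equation for Ki*.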

[4] = target: T2, S-methyl-5'-thioadenosine phosphorylase (Homo sapiens) (UniProt Q13126); experiment: Binding affinity to recombinant human N-terminal TEV cleavage site-fused-His6-tagged MTAP expressed in Escherichia coli BL21-CodonPlus(DE3)-RIPL competent cells assessed as reduction in MTA hydrolysis at 5 uM measured after 40 mins in presence of xanthine oxidase
T2 sequence (whole entry): T1 sequence (Q13126 whole entry)

[5] = system: Helicobacter pylori; experiment: Binding affinity to recombinant Helicobacter pylori MTAN expressed in Escherichia coli BL21(DE3) assessed as reduction in MTA hydrolysis at 5 uM measured after 40 mins in presence of xanthine oxidase

Kd [2]	Activity [4]	Activity [5]	Structure (SMILES)	Selectivity ratio [1]	Kd [3]
2.4 nM			C=CCn1cc(CCCSC[C@H]2CN(Cc3c[nH]c4c(N)ncnc34)C[C@@H]2O)nn1	92.3	0.026 nM
0.94 nM			C#CCCCSC[C@H]1CN(Cc2c[nH]c3c(N)ncnc23)C[C@@H]1O	36.2	0.026 nM
1.4 nM			Nc1ncnc2c(CN3C[C@H](CSCCCc4cn(Cc5ccccc5)nn4)[C@@H](O)C3)c[nH]c12	38.9	0.036 nM
	inactive	inactive	O=c1[nH]ccc2c(CN3C[C@H](CO)[C@@H](O)C3)c[nH]c12		
	inactive	inactive	CSC[C@H]1CN(Cc2c[nH]c3c(=O)[nH]ccc23)C[C@@H]1O		
70 nM			C=CCn1cc(CSC[C@H]2CN(Cc3c[nH]c4c(N)ncnc34)C[C@@H]2O)nn1	243	0.288 nM
31.9 nM			CSC[C@H]1CN(Cc2c[nH]c3c(N)nccc23)C[C@@H]1O	3.1	10.3 nM
66 nM			Cn1cc(CSC[C@H]2CN(Cc3c[nH]c4c(N)ncnc34)C[C@@H]2O)nn1	241	0.274 nM
13 nM			Nc1ncnc2c(CN3C[C@H](CSCc4cn(Cc5ccccc5)nn4)[C@@H](O)C3)c[nH]c12	178	0.073 nM
0.63 nM			C#CCSC[C@H]1CN(Cc2c[nH]c3c(N)ncnc23)C[C@@H]1O	11.5	0.055 nM
1.3 nM			CCCCn1cc(CCCSC[C@H]2CN(Cc3c[nH]c4c(N)ncnc34)C[C@@H]2O)nn1	46.4	0.028 nM
13 nM			Nc1ncnc2c(CN3C[C@H](CSc4ncccn4)[C@@H](O)C3)c[nH]c12	224	0.058 nM
3 nM			Cn1cc(CCCSC[C@H]2CN(Cc3c[nH]c4c(N)ncnc34)C[C@@H]2O)nn1	120	0.025 nM
19 nM			CSC[C@H]1CN(Cc2[nH]nc3c(N)ncnc23)C[C@@H]1O	80.9	0.235 nM
37 nM			CCCCn1cc(CSC[C@H]2CN(Cc3c[nH]c4c(N)ncnc34)C[C@@H]2O)nn1	99.2	0.373 nM
